Experiments:
[1] = Oral bioavailability in rat; format: ADME, organism-based; settings: in vivo
Vasopressin V1a receptor [2] = molecular target: Vasopressin V1a receptor (Rattus norvegicus, UniProt P30560); test: Inhibition of rat liver V1a receptor
[3] = Oral bioavailability in dog; format: ADME, organism-based, Canis lupus familiaris; settings: in vivo
Vasopressin V2 receptor [4] = molecular target: Vasopressin V2 receptor (Rattus norvegicus, UniProt Q00788); test: Inhibition of rat kidney V2 receptor
Vasopressin V2 receptor (Rattus norvegicus, UniProt Q00788), sequence (Q00788 whole entry): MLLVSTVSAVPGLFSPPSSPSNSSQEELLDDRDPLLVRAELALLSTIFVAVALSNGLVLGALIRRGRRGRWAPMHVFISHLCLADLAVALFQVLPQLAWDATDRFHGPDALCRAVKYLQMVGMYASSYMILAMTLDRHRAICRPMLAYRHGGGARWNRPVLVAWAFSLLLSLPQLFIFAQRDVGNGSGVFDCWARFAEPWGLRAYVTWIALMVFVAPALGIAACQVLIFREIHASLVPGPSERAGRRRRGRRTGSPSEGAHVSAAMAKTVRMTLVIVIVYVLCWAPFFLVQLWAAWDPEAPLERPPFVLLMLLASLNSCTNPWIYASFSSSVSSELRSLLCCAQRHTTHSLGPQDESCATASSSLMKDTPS

Oxytocin receptor [5] = molecular target: T1, Oxytocin receptor (Rattus norvegicus, UniProt P70536); test: Inhibition of rat uterus OT receptor
T1 sequence (P70536 whole entry): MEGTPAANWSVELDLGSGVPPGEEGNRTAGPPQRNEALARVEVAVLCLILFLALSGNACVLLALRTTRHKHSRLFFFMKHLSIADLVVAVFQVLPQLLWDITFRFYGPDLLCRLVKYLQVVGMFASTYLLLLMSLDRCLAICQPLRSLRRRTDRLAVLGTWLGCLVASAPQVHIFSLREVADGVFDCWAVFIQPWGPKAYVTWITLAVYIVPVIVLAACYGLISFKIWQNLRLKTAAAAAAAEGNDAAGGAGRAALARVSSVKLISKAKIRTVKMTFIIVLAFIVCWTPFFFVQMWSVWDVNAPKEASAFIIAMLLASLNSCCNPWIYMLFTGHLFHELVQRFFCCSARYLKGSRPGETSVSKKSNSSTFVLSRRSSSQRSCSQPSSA

Vasopressin V2 receptor [6] = molecular target: Vasopressin V2 receptor (Homo sapiens, UniProt P30518); test: Binding affinity to human V2 receptor
Vasopressin V2 receptor (Homo sapiens, UniProt P30518), sequence (P30518 whole entry): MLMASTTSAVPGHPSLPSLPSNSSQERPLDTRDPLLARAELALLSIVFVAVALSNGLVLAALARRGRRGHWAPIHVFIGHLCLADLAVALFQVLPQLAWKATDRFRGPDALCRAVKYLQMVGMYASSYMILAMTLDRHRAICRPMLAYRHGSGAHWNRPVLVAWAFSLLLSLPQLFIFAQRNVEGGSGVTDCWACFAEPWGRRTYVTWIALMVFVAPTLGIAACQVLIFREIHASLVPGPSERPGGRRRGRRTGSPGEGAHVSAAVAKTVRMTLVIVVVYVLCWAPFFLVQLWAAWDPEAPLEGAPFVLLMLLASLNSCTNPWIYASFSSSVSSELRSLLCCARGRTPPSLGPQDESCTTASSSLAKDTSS
Procedure, shortened: (§1)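 Ki values in nM from human receptor binding assays run by the NIMH Psychoactive Drug Screening Program.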

Oxytocin receptor [7] = molecular target: T2, Oxytocin receptor (Homo sapiens, UniProt P30559); test: Binding affinity to human OT receptor; procedure, shortened: as §1
T2 sequence (P30559 whole entry): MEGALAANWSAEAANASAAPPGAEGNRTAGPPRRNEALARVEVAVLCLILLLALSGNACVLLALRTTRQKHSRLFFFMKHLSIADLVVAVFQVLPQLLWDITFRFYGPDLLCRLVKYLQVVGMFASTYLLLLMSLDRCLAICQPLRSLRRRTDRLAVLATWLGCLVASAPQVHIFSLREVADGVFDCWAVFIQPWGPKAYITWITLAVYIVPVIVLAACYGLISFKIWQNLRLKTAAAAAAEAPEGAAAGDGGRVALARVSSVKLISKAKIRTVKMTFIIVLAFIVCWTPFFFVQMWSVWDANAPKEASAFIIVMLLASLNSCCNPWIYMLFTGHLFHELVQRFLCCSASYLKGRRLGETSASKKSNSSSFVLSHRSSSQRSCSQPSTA

Vasopressin V1b receptor = molecular target: T3, Vasopressin V1b receptor (Homo sapiens, UniProt P47901); test: Binding affinity to V1B receptor (unknown origin); procedure, shortened: as §1
T3 sequence (P47901 whole entry): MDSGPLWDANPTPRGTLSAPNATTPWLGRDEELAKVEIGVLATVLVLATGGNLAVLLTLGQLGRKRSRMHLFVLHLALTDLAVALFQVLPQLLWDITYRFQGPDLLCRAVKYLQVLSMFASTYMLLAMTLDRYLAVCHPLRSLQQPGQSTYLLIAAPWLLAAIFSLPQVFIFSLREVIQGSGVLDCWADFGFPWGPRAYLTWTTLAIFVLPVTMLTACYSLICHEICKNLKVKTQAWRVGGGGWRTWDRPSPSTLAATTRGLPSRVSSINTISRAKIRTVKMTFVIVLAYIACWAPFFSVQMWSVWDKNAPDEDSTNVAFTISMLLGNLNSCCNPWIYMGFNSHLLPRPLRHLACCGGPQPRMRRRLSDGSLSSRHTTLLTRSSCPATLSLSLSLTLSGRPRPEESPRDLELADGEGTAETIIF

Vasopressin V1a receptor [8] = molecular target: Vasopressin V1a receptor (Homo sapiens, UniProt P37288); test: Binding affinity to human liver V1A receptor
Vasopressin V1a receptor (Homo sapiens, UniProt P37288), sequence (P37288 whole entry): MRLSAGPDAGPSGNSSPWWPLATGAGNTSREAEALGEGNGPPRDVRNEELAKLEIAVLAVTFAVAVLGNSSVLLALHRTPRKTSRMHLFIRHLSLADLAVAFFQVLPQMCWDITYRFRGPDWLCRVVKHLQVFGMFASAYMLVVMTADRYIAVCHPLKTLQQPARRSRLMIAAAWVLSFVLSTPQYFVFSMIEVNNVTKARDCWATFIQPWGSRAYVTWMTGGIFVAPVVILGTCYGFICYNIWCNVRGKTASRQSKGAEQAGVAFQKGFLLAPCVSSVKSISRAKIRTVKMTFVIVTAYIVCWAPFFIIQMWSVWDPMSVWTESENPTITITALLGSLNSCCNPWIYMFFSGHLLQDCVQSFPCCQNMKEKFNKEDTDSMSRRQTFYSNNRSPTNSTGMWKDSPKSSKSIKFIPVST

[9] = Drug uptake in Sprague-Dawley rat dorsal caudate nucleus at 500 uCi after 10 mins by PET imaging analysis; format: ADME, tissue-based; settings: in vivo
[10] = Drug uptake in Sprague-Dawley rat amygdala at 500 uCi after 10 mins by PET imaging analysis; format: ADME, tissue-based; settings: in vivo
[11] = Drug uptake in Sprague-Dawley rat pituitary gland at 500 uCi by PET imaging analysis; format: ADME, tissue-based; settings: in vivo
Brain [12] = test: Drug uptake in cynomolgus monkey brain at 8.3 mCi, iv after 2 hrs by PET imaging analysis; format: ADME, organism-based, Macaca fascicularis; settings: in vivo
Procedure, shortened: (§2)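 One male cynomolgus monkey (8.91 kg) given an 8.3 mCi iv bolus of radiotracer. PET scan for 2 h from injection, with images summed. Time-activity curves were derived for choroid plexus, muscle and whole brain.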

Muscle tissue = test: Drug uptake in Sprague-Dawley rat muscle at 500 uCi by PET imaging analysis in presence of ornithine vasotocin; format: ADME, tissue-based; settings: in vivo
Procedure, shortened: (§3)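 Estradiol benzoate-primed Sprague-Dawley rats (10–12 μg sc in sesame oil, daily for 3 days). The peptide OT antagonist ornithine vasotocin (5 mg/kg) was injected 10 min before the radiotracer to block peripheral receptors. 500 μCi of tracer was injected 30 s into a 45 min emission scan.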

[13] = Drug uptake in cynomolgus monkey muscle at 8.3 mCi, iv after 2 hrs by PET imaging analysis; format: ADME, organism-based, Macaca fascicularis, Muscle tissue; settings: in vivo; procedure, shortened: as §2
[14] = Lipophilicity, log P of the compound at pH 7.4; format: physicochemical; settings: buffer
Brain [15] = test: Drug uptake in Sprague-Dawley rat brain at 500 uCi after 10 mins by PET imaging analysis; format: ADME, tissue-based; settings: in vivo
Hypothalamus = test: Drug uptake in Sprague-Dawley rat hypothalamus at 500 uCi after 10 mins by PET imaging analysis; format: ADME, tissue-based; settings: in vivo
Brain [16] = test: Drug uptake in Sprague-Dawley rat brain at 500 uCi by PET imaging analysis; format: ADME, tissue-based; settings: in vivo
[17] = Drug uptake in cynomolgus monkey choroid plexus at 8.3 mCi, iv after 2 hrs by PET imaging analysis; format: ADME, organism-based, Macaca fascicularis; settings: in vivo; procedure, shortened: as §2
[18] = Drug uptake in Sprague-Dawley rat pituitary gland at 500 uCi by PET imaging analysis in presence of ornithine vasotocin; format: ADME; settings: in vivo; procedure, shortened: as §3

Vasopressin V1a receptor (Rattus norvegicus, UniProt P30560), sequence (P30560 whole entry): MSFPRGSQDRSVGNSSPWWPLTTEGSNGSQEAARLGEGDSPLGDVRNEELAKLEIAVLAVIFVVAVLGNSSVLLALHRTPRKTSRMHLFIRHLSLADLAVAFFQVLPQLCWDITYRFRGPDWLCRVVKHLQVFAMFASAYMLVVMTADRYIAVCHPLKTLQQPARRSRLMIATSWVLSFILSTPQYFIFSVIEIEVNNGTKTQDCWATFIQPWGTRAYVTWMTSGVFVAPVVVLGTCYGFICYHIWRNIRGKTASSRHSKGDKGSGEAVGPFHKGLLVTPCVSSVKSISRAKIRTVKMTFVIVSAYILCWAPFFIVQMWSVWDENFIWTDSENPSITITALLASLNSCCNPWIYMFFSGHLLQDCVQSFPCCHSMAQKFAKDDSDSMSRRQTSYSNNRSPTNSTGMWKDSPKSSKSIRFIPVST

SMILES: Cc1ccccc1N1CCN(S(=O)(=O)C[C@]23CC[C@H](C[C@@H]2NC(=O)[C@@H](N)CCS(C)(=O)=O)C3(C)C)CC1
- bioavailability [1]: 17%
- IC50 (Vasopressin V1a receptor [2]): 370 nM
- bioavailability [3]: 17%
- IC50 (Vasopressin V2 receptor [4]): 570 nM
- IC50 (Oxytocin receptor [5]): 8.9 nM

SMILES: CN[C@@H](CCS(C)(=O)=O)C(=O)N[C@H]1C[C@H]2CC[C@]1(CS(=O)(=O)N1CCN(c3ccccc3C)CC1)C2(C)C
- Ki (Vasopressin V2 receptor [6]): 181 nM
- IC50 (Vasopressin V1a receptor [2]): 320 nM
- Ki (Oxytocin receptor [7]): 5.2 nM
- Ki (Vasopressin V1b receptor): 1300 nM
- Ki (Vasopressin V1a receptor [8]): 620 nM
- IC50 (Vasopressin V2 receptor [4]): 350 nM
- IC50 (Oxytocin receptor [5]): 9.2 nM

SMILES: Cc1ccccc1N1CCN(S(=O)(=O)C[C@]23CC[C@H](C[C@@H]2NC(=O)[C@H](CCS(C)(=O)=O)N[11CH3])C3(C)C)CC1
- Drug uptake [9]: Active
- Drug uptake [10]: Active
- Drug uptake [11]: Active
- Drug uptake (Brain [12]): Not Active
- Drug uptake (Muscle tissue): Active
- Drug uptake [13]: Active
- logD [14]: 2.62
- Drug uptake (Brain [15]): Active
- Drug uptake (Hypothalamus): Active
- Drug uptake (Brain [16]): Active
- Drug uptake [17]: Active
- Drug uptake [18]: Active

Reference: ChEMBL document CHEMBL2390856, “Carbon-11 N-methyl alkylation of L-368,899 and in vivo PET imaging investigations for neural oxytocin receptors” (Bioorg Med Chem Lett, 2013)
